Paper PMC4506969 (International Journal for Parasitology: Drugs and Drug …, 2015)
Values joined by “and” are separate entries in the source; they are usually repeats but may differ in a detail not shown here. Identical values can stand only once. Like-named read-outs stand apart in the source and are kept apart here.

Assays:
P. falciparum 3D7 = assay: microbe, parasite or virus in culture; assay type: cell-based; conditions: Plasmodium falciparum, 3D7, read-out: P. falciparum IC50 3D7
P. falciparum Dd2 = assay: P. falciparum growth inhibition assay, [3H] hypoxanthine incorporation, Dd2 line; assay type: cell-based; conditions: Plasmodium falciparum, DD2, read-out: P. falciparum IC50 Dd2
[1] = system: asexual-stage P. falciparum; assay: P. falciparum asexual-stage growth inhibition, line not specified or both lines; assay type: cell-based, Plasmodium falciparum; conditions: for IC50 / IC90: Plasmodium falciparum; for IC50: 3D7|DD2, read-out: IC50 against 3D7 and Dd2 P. falciparum lines; for IC90: in Homo sapiens, read-out: P. falciparum IC90; for P. falciparum SI (Selectivity Index): mammalian cell IC50/P. falciparum IC50, larger values indicate greater parasite selectivity
[2] = system: T. b. brucei 427 bloodstream trypanosomes; assay: T. b. brucei growth inhibition assay; assay type: cell-based, Trypanosoma brucei brucei; conditions: for IC50: read-out: T. b. brucei IC50; for IC90: in Homo sapiens, read-out: T. b. brucei IC90; for T. b. brucei SI (Selectivity Index): mammalian cell IC50/T. brucei IC50
[3] = system: Neonatal foreskin fibroblast (NFF) cells; assay: NFF cytotoxicity assay; assay type: cell-based; conditions: Homo sapiens, 72 h, read-out: Mammalian cell IC50 NFF
HEK293 cells = assay: HEK293 cytotoxicity assay; assay type: cell-based; conditions: read-out: Mammalian cell IC50 HEK 293
[4] = system: tetra-acetylated histone H4 in P. falciparum 3D7 trophozoites; assay: Protein hyperacetylation assay, Western blot, anti-tetra-acetyl histone H4; assay type: cell-based, Plasmodium falciparum; conditions: 3× IC50, 3 h; for Hyperacetylation, anti-(tetra) acetyl H4 antibody (words): vs vehicle control
Summary of the method: (§1)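 Synchronous trophozoite-stage 3D7-infected erythrocytes (3–5% parasitemia, 5% haematocrit) were exposed for 3 h, with controls of 0.05% DMSO vehicle, chloroquine and a reference HDAC inhibitor. Lysis used 0.15% saponin, then PBS washes, SDS-PAGE and PVDF blotting. Rabbit primaries ran overnight at 4 °C: tetra-acetyl H4 1:2000, H3K9 1:1000, H3 N-terminus 1:500. Membranes were stripped at pH 2 and reprobed with anti-RAP2. Densitometry was RAP2-normalised and expressed as fold change vs vehicle (=1).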

recombinant PfHDAC1 = biological target: T1, recombinant PfHDAC1 (Plasmodium falciparum, UniProt Q7K6A1); assay: Deacetylase activity assay, recombinant PfHDAC1; assay type: biochemical; conditions: mean (±SD) of two independent assays; for inhibition at 1 µM: read-out: PfHDAC1 % inhibition at 1 μM, 1 μM
T1 sequence (Q7K6A1 1-449): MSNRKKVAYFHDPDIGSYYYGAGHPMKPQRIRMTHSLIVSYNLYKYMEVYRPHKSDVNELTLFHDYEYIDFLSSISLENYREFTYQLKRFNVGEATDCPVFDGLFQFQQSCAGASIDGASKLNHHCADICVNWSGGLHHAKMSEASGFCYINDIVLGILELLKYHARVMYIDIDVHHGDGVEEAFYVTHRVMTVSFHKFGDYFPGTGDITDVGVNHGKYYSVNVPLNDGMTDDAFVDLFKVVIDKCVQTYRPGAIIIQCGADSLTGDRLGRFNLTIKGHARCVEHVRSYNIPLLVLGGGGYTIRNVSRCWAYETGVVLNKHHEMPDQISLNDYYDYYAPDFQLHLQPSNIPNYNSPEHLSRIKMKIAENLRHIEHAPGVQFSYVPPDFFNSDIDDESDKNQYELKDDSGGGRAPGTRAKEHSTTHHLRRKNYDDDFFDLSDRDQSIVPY
Summary of the method: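 Recombinant PfHDAC1 (32 ng/ml) was incubated with test compound or control at 1 μM, or with vehicle (0.5% DMSO). Ac-RGK(Ac)-AMC fluorogenic substrate was added for 1 h at 37 °C, then activator solution for 10 min at room temperature. Fluorescence (ex 350–380/em 440–460 nm) was read within 60 min. Percent inhibition was calculated versus DMSO controls from two independent assays, each in duplicate.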

T. b. brucei = conditions: read-out: T. b. brucei growth IC50; ref Carrillo et al., 2015; cited from earlier work
[5] = system: acetyl histone H3 lysine 9 in P. falciparum 3D7 trophozoites; assay: Protein hyperacetylation assay, Western blot, anti-acetyl histone H3 lysine 9; assay type: cell-based, Plasmodium falciparum; conditions: 3× IC50, 3 h
Summary of the method: as §1

[6] = system: acetyl histone H3 N-terminus in P. falciparum 3D7 trophozoites; assay: Protein hyperacetylation assay, Western blot, anti-acetyl histone H3 N-terminus; assay type: cell-based, Plasmodium falciparum; conditions: 3× IC50, 3 h
Summary of the method: as §1

P. falciparum = conditions: read-out: P. falciparum in vitro growth IC50; ref Patel et al., 2009; cited from earlier work
[7] = system: sexual stage P. falciparum gametocytes; conditions: ref Sun et al., 2014, cited from earlier work; for IC50: read-out: Sexual stage P. falciparum gametocytes IC50
[8] = HEK293 cytotoxicity assay; assay type: cell-based; conditions: human, HEK293 cells
early stage gametocytes = conditions: read-out: Early stage gametocytes IC50; ref Trenholme et al., 2014; cited from earlier work
late stage gametocytes = conditions: read-out: Late stage gametocytes IC50; ref Trenholme et al., 2014; cited from earlier work

Row | Structure (SMILES) | IC50 (P. falciparum 3D7) | IC50 (P. falciparum Dd2) | IC90 [1] | P. falciparum SI (Selectivity Index) [1] | Times less active against T.b. brucei than P. falciparum [2] | IC50 ([2]; Trypanosoma brucei, 48 h) | IC90 ([2]; Trypanosoma brucei) | T. b. brucei SI (Selectivity Index) [2] | IC50 [3] | IC50 (HEK293 cells; Homo sapiens, HEK293, 48 h) | Hyperacetylation, anti-(tetra) acetyl H4 antibody (words) [4] | inhibition at 1 µM (recombinant PfHDAC1) | also measured
1 | O=C(/C=C/c1cccc(S(=O)(=O)Nc2ccccc2)c1)NO [Belinostat, belinostat] | 60 nM | 130 nM | 120 nM | 11–40 | ~100 times | 2610 nM | 3640 nM | <1 | 2370 nM | 1420 nM | caused hyperacetylation | 78.5 ± 4.7% | IC50 [1]: < 200 nM; Fold increase in acetylation signal, anti-(tetra) acetyl H4 antibody ([4]; relative density vs DMSO control, normalised to RAP2): > 1.3 fold; IC50 (T. b. brucei): 2200 nM
2 | CCN(CC)CCCC(C)Nc1ccnc2cc(Cl)ccc12 (stereo not drawn) [Chloroquine, chloroquine] | 10 nM | 80 nM | – | 612–4893 | – | 9920 nM | – | 5 | 48900 nM | – | did not result in hyperacetylation | – | –
3 | CC(=O)NCC(=O)O.CC(=O)NCC(=O)O.N=C(N)c1ccc(N=NNc2ccc(C(=N)N)cc2)cc1 [Diminazene aceturate, diminazene aceturate] | – | – | – | – | – | – | – | >617 | – | – | – | – | IC50 ([2]; 427 bloodstream form, 48 h exposure): 60 nM; IC50 (HEK293 cells; 48 h exposure, resazurin): > 37000 nM
4 | Cc1[nH]c2ccccc2c1CCNCc1ccc(/C=C/C(=O)NO)cc1 [Panobinostat, panobinostat] | 10 nM | 30 nM | 10 nM | – | ~100 times | 1690 nM | 3280 nM | – | 70 nM | – | did not increase acetylation | ~100% | Hyperacetylation, anti-(tetra) acetyl H4 antibody (words) ([4]; listed as panobinostat): did not result in hyperacetylation; Hyperacetylation, anti-histone H3 lysine 9 antibody [5]: cause hyperacetylation; Hyperacetylation, anti-histone H3 N-terminus antibody [6]: did not increase acetylation; IC50 (P. falciparum): ~20 nM; IC50 (T. b. brucei): 1600 nM; IC50 [7]: 940 nM
5 | N=C(N)c1ccc(OCCCCCOc2ccc(C(=N)N)cc2)cc1 [Pentamidine] | – | – | – | – | – | 4 nM | – | >173 | – | > 690 nM | – | – | –
6 | COc1ccc(C[C@H](N)C(=O)N[C@H]2[C@@H](O)[C@H](n3cnc4c(N(C)C)ncnc43)O[C@@H]2CO)cc1 [Puromycin, puromycin] | – | – | – | – | – | – | – | – | – | – | – | – | IC50 at 48 h [8]: 797 nM
7 | C/C=C1\NC(=O)[C@H]2CSSCC/C=C/[C@H](CC(=O)N[C@H](C(C)C)C(=O)N2)OC(=O)[C@H](C(C)C)NC1=O [Romidepsin, romidepsin] | 90 nM | 130 nM | 180 nM | <1 | – | 35 nM | 100 nM | <1 | 1 nM | < 5 nM | caused hyperacetylation | 48.3 ± 39.3% | IC50 [1]: < 200 nM; Fold increase in hyperacetylation, anti-histone H3 lysine 9 antibody ([5]; vs vehicle control): 5–6 fold; IC50 [7]: 640 nM; Selectivity for gametocytes compared to the mammalian cell line HepG2 [7]: > 10 fold
8 | CC(/C=C/C(=O)NO)=C\[C@@H](C)C(=O)c1ccc(N(C)C)cc1 [TSA, trichostatin A] | – | – | – | – | – | – | – | – | – | – | – | – | PfHDAC1 % inhibition at 1 μM (recombinant PfHDAC1; 1 μM): ~100% and 98.9 ± 1.5%; IC50 (early stage gametocytes): 90 nM; IC50 (late stage gametocytes): 70 nM
9 | O=C(CCCCCCC(=O)Nc1ccccc1)NO [Vorinostat, suberoylanilide hydroxamic acid] | – | – | – | – | ~100 times | – | 18700 nM | – | – | – | – | 59.8 ± 12.7% | IC50 (late stage gametocytes): 810 nM
